What all share (format): functional
Details in all cases: route intraperitoneal

Experiment [1] has as its system Mus musculus. As to the kind of experiment: Antitumor activity in mice bearing Ehrlich ascites tumor cells at 50 mg/kg ip. In short, it runs like this:
(§1)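 Female Swiss mice (average weight 21 ± 1 g), groups of eight, implanted with 10^6 Ehrlich ascites tumor cells from donor mice; single ip dose in DMSO given 24 h later, starting at 100 mg/kg, repeated at lower doses in new groups if active. Deaths followed for 60 days; % T/C = mean survival time treated vs vehicle controls (10 mice).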

Experiment [2] has as its system Mus musculus. The experiment in a line: Antitumor activity in mice bearing Ehrlich ascites tumor cells at 100 mg/kg ip. In short, it runs like this:
as §1

Experiment [3] concerns Mus musculus. The experiment in a line: Antitumor activity in mice bearing Ehrlich ascites tumor cells at 25 mg/kg ip. An outline of the steps:
as §1

Experiment [4] deals with Mus musculus. The experiment in a line: Antitumor activity in mice bearing Ehrlich ascites tumor cells at 12.5 mg/kg ip. An outline of the steps:
as §1

As for `Cl.N=C(N)N/N=C/c1c(-c2ccccc2)nc2n1CCS2`, the T/C (usually the ratio of treated to control) in the experiment on Mus musculus [1] came out at 100%.

On to `Cc1ccc(-c2nc3n(c2/C=N/N=C(N)N)CCS3)cc1.Cl`, for which, in the experiment with Mus musculus [1], the T/C came to 100%.

The compound `Cl.N=C(N)N/N=C/c1c(Cl)nc2n1CCS2` came in with a T/C in the experiment on Mus musculus [2] of 180%.

Take `O=c1[nH]cc(F)c(=O)[nH]1` [FLUOROURACIL]: the T/C in the experiment on Mus musculus [2] is reported as 180%.

`Cc1ccc(-c2nc3sccn3c2/C=N/N=C(N)N)cc1.Cl` had a T/C in the experiment on Mus musculus [3] of 110%.

Turning to `Cc1nc2n(c1/C=N/N=C(N)N)CCS2.Cl`, the T/C in the experiment on Mus musculus [1] is recorded as 100%.

The compound `Cl.N=C(N)N/N=C/c1c(-c2ccccc2)nc2sccn12` returned a T/C in the experiment with Mus musculus [1] of 120%.

As to `Cl.N=C(N)N/N=C/c1c(-c2ccc(Cl)cc2)nc2sccn12`, the T/C with Mus musculus [4] stood at 190%.

Turning to `Cc1nc2sccn2c1/C=N/N=C(N)N.Cl`, the T/C with Mus musculus [2] is 100%.

`Cl.N=C(N)N/N=C/c1c(Cl)nc2sccn12` came in with a T/C in the experiment with Mus musculus [1] of 200%.

These data come from ChEMBL document CHEMBL1126111, “Potential antitumor agents. 21. Structure determination and antitumor activity of imidazo[2,1-b]thiazole guanylhydrazones” (1992).
